Measurements gathered from unrelated publications.
Each line is one published result; the experiments were not run side by side.
Target: Rho-associated protein kinase 1 (ROCK1, Homo sapiens, UniProt Q13464)

Compound	observed	action	technique	concentration	quantity	result
C[C@@H](c1cccc(C#N)c1)n1cc(Cl)cc(C(N)=O)c1=N	cell-free assay		competition with immobilised ligand	1 µM	remaining binding	71%
O=S(=O)(c1cccc2cnccc12)N1CCCNCC1	cell-free assay			0.5 µM	remaining signal	60.2%
CC(=O)N1CCC(c2ccc(C(=O)NC(=N)N)cc2C(F)(F)F)CC1	cell-free assay		competition with immobilised ligand	1 µM	remaining binding	87%
CC(C)(C)c1nc(-c2cccc(NS(=O)(=O)c3c(F)cccc3F)c2F)c(-c2ccnc(N)n2)s1	enzyme activity	inhibitor	radiometric	1 µM	remaining activity	104%
CN1CC(Oc2cnc(C#N)cc2-c2ccn3nc(NC(=O)C4CC4)cc3c2)C1	enzyme activity	inhibitor		1 µM	inhibition	0%
Cc1ccc(Nc2nccc(N(C)c3ccc4c(C)n(C)nc4c3)n2)cc1S(N)(=O)=O	enzyme activity	inhibitor		10 µM	inhibition	18%
C[C@@H](N)[C@H]1CC[C@H](C(=O)Nc2ccncc2)CC1	cell-free assay			0.5 µM	remaining signal	31.5%
CN(C)c1ncnc(-c2ccc3nc(Nc4cc(CN5CCN(C(=O)CC(F)(F)F)CC5)ccn4)[nH]c3c2)c1Cl	cell-free assay		competition with immobilised ligand	1 µM	remaining binding	100%
O=C1Nc2ccc(Cl)cc2C1=Cc1cc(Cl)c(O)c(Cl)c1	cell-free assay			0.5 µM	remaining signal	93.2%
Cc1sc(C(=O)NC2COC2)cc1-n1cc(NC(=O)Nc2c(F)cccc2Cl)cn1	enzyme activity	inhibitor		10 µM	remaining activity	96.8%
CN(C)C(=O)Cn1cc(-c2nc(C3(c4ccc(-c5cnc(N)nc5)cc4)CC3)no2)cn1	cell-free assay		competition with immobilised ligand	1 µM	remaining binding	83%
COc1cc2ncnc(Nc3ccc(Oc4ccccc4)cc3C)c2cc1OC	enzyme activity	inhibitor		1 µM	inhibition	1%
CNC(=O)c1cc(Oc2ccc(NC(=O)Nc3ccc(Cl)c(C(F)(F)F)c3)cc2)ccn1	enzyme activity	inhibitor		10 µM	inhibition	8%
O=c1nc(-c2ccccn2)sc2ccccc12	binding		competition with immobilised ligand	1 µM	remaining binding	100%
CN(C)C1CCN(CC#Cc2nn(C3CCCC3)c3nc(NCc4ccccc4)ncc23)C1 (stereo not drawn)	enzyme activity	inhibitor	FRET	0.1 µM	inhibition	-5%
CC(C)(O)[C@H]1CC[C@H](Nc2ccc3ncc(-c4cccc(C(F)(F)F)c4)n3n2)CC1	enzyme activity	inhibitor		1 µM	remaining activity	94%
Cc1ccc(NC(=O)c2ccc(C)c(C(F)(F)F)c2)cc1C#Cc1nn(C2CCC(O)CC2)c2ncnc(N)c12 (stereo not drawn)	cell-free assay			10 µM	remaining signal	126%
Cc1ccc(C(=O)Nc2ccc(CN3CCN(C)CC3)c(C(F)(F)F)c2)cc1C#Cc1cnc2cccnn12	enzyme activity	inhibitor		23.5 nM	remaining activity	79%
c1ccc(CNc2nc(N3CCOc4ccccc43)nc3c2CCCC3)cc1	target engagement in cells	inhibitor	chemoproteomics	20 mM	inhibition	3.9%
Cn1cncc1C1=CN(c2ncnc3[nH]cnc23)CCS1	enzyme activity	inhibitor	radiometric	2 µM	inhibition	88.6%
COc1cc(-c2cn(C3CCc4ccccc4N(CC(F)(F)F)C3=O)nn2)ccc1-n1ccc(C)n1 (stereo not drawn)	cell-free assay		competition with immobilised ligand	1 µM	remaining binding	100%
CC/C(=N\NC(=O)C(C)Nc1ccccc1)c1ccc(O)c(C)c1O (stereo not drawn)	enzyme activity	inhibitor		0.1 µM	inhibition	18.5%
CN1CCN(c2cnc3c(C4CCN(C(=O)c5ccc(OC(F)(F)F)cc5N)CC4)ncnc3c2)CC1	cell-free assay		competition with immobilised ligand	1 µM	remaining binding	100%
Cc1cnc(NC2CCOCC2)nc1-n1cnc(C(=O)NC(CN)c2cc(F)cc(Cl)c2)c1 (stereo not drawn)	enzyme activity	inhibitor	radiometric	1 µM	remaining activity	62%
Cc1c[nH]c2nccc(Oc3c(F)cc(Nc4cc(Cl)nc(N)n4)cc3F)c12	cell-free assay		competition with immobilised ligand	0.1 µM	remaining binding	0.6%
O=C(Nc1cnn(-c2csc(C(=O)NC3COC3)c2)c1)Nc1c(F)cccc1Cl	enzyme activity	inhibitor		5 µM	remaining activity	78.2%
CC(C)c1ccc(NC(=O)c2cccs2)c(-c2nc3ccccc3[nH]c2=O)c1	enzyme activity	inhibitor		1 µM	activity vs control	122%
CCN(CC)CCNC(=O)c1c(C)[nH]c(/C=C2\C(=O)Nc3ccc(F)cc32)c1C	enzyme activity	inhibitor		0.3 µM	inhibition	6%
CCCCNc1ncc2c(-c3ccc(F)cc3)nn(C[C@H]3CC[C@H](N)CC3)c2n1	target engagement in cells	inhibitor	chemoproteomics	20 mM	inhibition	54.3%
CCCS(=O)(=O)Nc1ccc(F)c(C(=O)c2c[nH]c3ncc(-c4ccc(Cl)cc4)cc23)c1F	enzyme activity	inhibitor		1 µM	inhibition	< 10%
